Screening results from PubChem BioAssay.
The list is not random: actives were taken first. Their share in the collection is about 2.7%.
PREPL inhibitor: PREPL enzyme inhibitors, primary screen, biochemical, fluorescence polarization; recombinant PREPL, fluorescence polarization activity-based probe; actives 0.68% (n = 320,000); inhibition, % at 5.96 µM; in the data active means inhibition above about 43%;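 further: 0% = enzyme with DMSO and 100% = wells lacking enzyme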
HTR2A ag: mouse Htr2a agonists via beta-arrestin recruitment, primary screen, cell-based, luminescence. AID 624169, 2012. actives 0.66% (n = 360,000). activation, % at 7.6 µM. CHO-K1 mHTR2A beta-arrestin complementation; percent of 30 µM serotonin response. 5-hydroxytryptamine receptor 2A (Mus musculus), P35363;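 active means activation above a run cutoff, the mean activation of all tested compounds plus 3 SD, cut at about 14% in these data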;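 further: 0% = plate median of compound wells and 100% = 30 µM serotonin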
Target sequence (P35363 whole entry, looked up): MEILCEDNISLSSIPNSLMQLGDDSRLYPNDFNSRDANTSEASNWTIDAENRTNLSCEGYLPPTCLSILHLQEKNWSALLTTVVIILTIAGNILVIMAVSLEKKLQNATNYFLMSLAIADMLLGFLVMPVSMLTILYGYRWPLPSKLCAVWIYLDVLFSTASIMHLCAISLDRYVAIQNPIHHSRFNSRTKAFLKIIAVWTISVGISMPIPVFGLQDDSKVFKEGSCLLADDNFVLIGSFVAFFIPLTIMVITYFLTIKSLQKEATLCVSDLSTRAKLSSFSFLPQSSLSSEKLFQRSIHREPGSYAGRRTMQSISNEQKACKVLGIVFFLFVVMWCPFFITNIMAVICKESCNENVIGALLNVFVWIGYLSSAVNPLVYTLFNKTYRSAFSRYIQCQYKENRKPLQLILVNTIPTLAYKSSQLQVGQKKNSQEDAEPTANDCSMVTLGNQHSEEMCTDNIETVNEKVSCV
NTR1 ag: agonists of human NTR1, primary screen, imaging, U2OS cells, beta-arrestin-GFP, high content | activation, % at 20 µM | NTR1-U2OS beta-arrestin-GFP spot imaging, agonist mode | actives 0.17% (n = 330,000) | AID 493036, 2011;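 active means activation at or above 40% of the spot to cytoplasm intensity ratio, with at least 20 cells analyzed; inconclusive means wells under 20 cells, flagged as cytotoxic or low count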;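 further: 0% = DMSO without peptide and 100% = 100 nM NTR1 peptide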
Hep lipid drop: inhibitors of hepatocyte lipid droplet formation, primary screen, imaging, high-throughput imaging, BODIPY stain; AML12 mouse hepatocytes, oleate lipid droplets; inhibition, % at 6.5 µM; actives 0.4% (n = 240,000); AID 1656, 2009;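 active means lipid droplet intensity inhibited by at least 50%, with more than 500 cells counted; inconclusive means wells with under 300 cells, treated as cytotoxic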
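Material – AML12 mouse liver cells · Also added – oleate loading, 100 µM · Compound dosing – 6.5 µM single-point dosing · Times – overnight treatment with compound plus oleate · Measured by – fluorescence imaging, 20x objective, two fields per well · Read-out – percent inhibition of filter-corrected integrated lipid droplet intensity per well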
MC4R barr agon: MC4R agonists recruiting beta-arrestin, primary screen, cell-based, luminescence, agonist arm of biased-ligand search | U2OS MC4R beta-arrestin complementation; percent of melanotan II response, DMSO zero | activation, % at 8.9 µM | actives 0.98% (n = 360,000) | AID 540308, 2011;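 active means activation above a per-plate cutoff, the mean activation of sample wells on that plate plus 3 SD, cut at about 8% in these data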
MC4R antagonist: MC4R antagonists of cAMP signaling, primary screen, cell-based, TR-FRET, antagonist arm of biased-ligand search; inhibition, % at 6.5 µM; actives 0.48% (n = 360,000); MC4R-expressing cells, MTII-stimulated cAMP, LANCE TR-FRET; Melanocortin receptor 4 (Homo sapiens), P32245;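 active means inhibition above its plate's cutoff, the mean of tested wells on that plate plus 3 SD, cut at about 29% in these data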;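 further: 0% = Melanotan II alone and 100% = Melanotan II plus saturating MCL0020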
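system = U2OS cells with stable human MC4R expression | also added = Melanotan II challenge after compound preincubation | dosing = one concentration, 6.5 µM nominal | incubation = compound 30 min, challenge 1 h, detection 1 h | measured by = TR-FRET with Eu-cAMP and labeled anti-cAMP, 671 nm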
U2OS cAMP counter: nonselective cAMP signaling inhibitors, parental cells, counter-screen for MC4R biased antagonist project, cell-based, TR-FRET, U2OS, forskolin, triplicate; shares compounds with MC4R antagonist; actives 26% (n = 1,600); AID 602193, 2012; LANCE TR-FRET; inhibition, % at 6.5 µM;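 active means mean inhibition over triplicates above the low-control well mean plus 3 SD, set per campaign, cut at about 13% in these data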;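 further: signal is single emission at 671 nm which falls as cellular cAMP rises; 0% = forskolin-stimulated wells and 100% = buffer without forskolin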
MC4R cAMP antag: MC4R cAMP antagonists, retest, confirmation, cell-based, TR-FRET. AID 602195, 2012. MC4R-expressing cells, MTII-stimulated cAMP. shares compounds with MC4R antagonist. inhibition, % at 6.5 µM. actives 27% (n = 1,600); in the data active means inhibition above about 29%;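 further: 0% = agonist stimulated wells alone and 100% = agonist stimulated wells plus saturating reference antagonist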
* = called active by the depositor; ? = inconclusive; / = not tested or not shown.

SMILES | PREPL inhibitor | HTR2A ag | NTR1 ag | Hep lipid drop | MC4R barr agon | MC4R antagonist | U2OS cAMP counter | MC4R cAMP antag
CC(C)CCn1nc(C(=O)Nc2nc3c(s2)CCCC3)c2ccccc2c1=O | -4.8 | 0.4 | 6.2 | -1.6 | 3.6 | 33.0* | -0.6 | 13.9
COc1ccc(NC(=O)CCC2COc3ccccc3O2)c(OC)c1 (stereo unspecified) | 17.6 | 0.1 | -1.7 | 12.9 | -0.1 | 5.1 | / | /
Cc1ccnc(SCc2cc(=O)c(OC(=O)c3ccc(Cl)c([N+](=O)[O-])c3)co2)n1 | 4.1 | -0.4 | 0.2 | 5.6 | -2.7 | 3.3 | / | /
COCCCN1C(=O)/C(=C/c2ccc(CNS(=O)(=O)c3ccccc3)o2)C(C(=O)OC)=C1C | 11.8 | 1.4 | -0.5 | 22.0 | -1.7 | 16.2 | / | /
COc1ccc(CN(C)S(=O)(=O)c2nnc(NC(=O)c3ccc(C)cc3)s2)cc1OC | 6.6 | 6.8 | 1.1 | -0.7 | -0.9 | 29.8* | 3.7 | 22.9
O=C(COC(=O)c1cnc(Cl)c(Cl)c1)NC1CCCCCC1 | 6.9 | -0.2 | 4.3 | / | -5.2 | 29.2* | 26.8* | 47.9*
CCOC(=O)N1CCC(NC(=O)Cn2cc3c(n2)CCC(C)C3)CC1 (stereo unspecified) | -1.0 | 2.6 | 0.2 | -4.1 | 0.2 | 7.4 | / | /
C[C@@H]1CN([C@@H](C)CO)C(=O)CCCn2nncc2CO[C@H]1CN(C)Cc1cccnc1 | / | -2.3 | / | / | 1.1 | 28.5* | -4.4 | -18.8
O=S(=O)(/C(=C/c1ccc(C(F)(F)F)cc1)c1nc2ccccc2[nH]1)c1ccccc1 | -0.4 | -8.9 | / | -33.8 | -1.8 | 34.9* | 13.2* | 48.0*
Cc1nn(Cc2ccc(Cl)cc2)c(C)c1NC(=O)c1noc2c1CCCCC2 | 14.2 | 1.5 | 0.6 | -3.1 | -2.1 | 8.6 | / | /
CCn1cc(C(=O)NCCCO)c(=O)c2cc(F)c(N3CCN(C)CC3)cc21 | -3.7 | -1.3 | 0.0 | / | 0.0 | 9.0 | / | /
COc1ccc(NC(=O)Nc2ccc3c(c2)C(=O)N([C@@H](C)CO)C[C@@H](C)[C@@H](CN(C)CC2CCCCC2)O3)cc1 | 40.5 | -3.3 | 2.8 | / | -0.3 | 1.9 | / | /
Cc1cccc(CS(=O)(=O)c2ncc(Cl)c(C(=O)NCc3ccc4c(c3)OCO4)n2)c1 | 8.3 | -9.7 | 19.5 | 15.8 | -3.4 | 32.6* | 10.0 | 24.7
COc1cccc(C(=O)N2CCN(c3ccc(N4CCOCC4)nn3)CC2)c1 | 9.9 | 10.4 | -0.6 | / | 0.3 | -2.5 | / | /
C=CCN(C(=O)CCc1ccccc1OC)c1nc(-c2ccc(S(C)(=O)=O)cc2)cs1 | -7.7 | 3.7 | 2.0 | -71.1 | 0.6 | 31.1* | -0.4 | -3.4
CCOC(=O)c1cnn(-c2nc(-c3ccc(C)cc3)cs2)c1C(F)(F)F | -8.2 | 4.9 | / | / | -0.1 | 12.8 | / | /
COc1ccc(C(CC(=O)c2ccc(C)cc2)C(C#N)C#N)cc1OC (stereo unspecified) | 8.0 | 1.9 | -0.2 | 24.2 | 0.8 | 29.6* | 5.3 | 5.2
N/C(=N\OC(=O)c1ccc([N+](=O)[O-])cc1)c1cccnc1 | 24.4 | -3.3 | 1.0 | 1.0 | -3.0 | -1.9 | / | /
O=C1NC[C@H](c2ccccc2)OC(=O)[C@@H](Cc2ccc(F)cc2)C/C=C\C[C@H]1CC(=O)N(CCO)Cc1ccccc1 | 12.2 | -1.1 | 9.7 | / | -1.1 | 45.5* | 2.1 | 22.1
CCOc1ccc(NC(=O)CSc2ccccc2N)cc1 | -3.8 | 2.4 | -0.5 | 2.4 | 2.8 | 31.8* | -5.0 | -12.2
CN(C)c1ccc(-n2cc3c(=O)n(C)c(=O)n(C)c3c2)cc1 | 30.1 | -1.7 | 0.9 | / | -1.6 | 2.0 | / | /
Cc1ccc(-c2[nH]n3c(=O)c4c(nc3c2C)CCCC4)cc1 | -3.7 | 9.8 | 7.9 | / | 0.1 | -1.0 | / | /
Cc1nc2ccccc2c(=O)n1/N=C/c1ccccc1O | 6.9 | 0.0 | 2.2 | 14.5 | -0.3 | -6.6 | / | /
Cc1ccnc(NC(=O)CN2C(=O)NC(C)(c3ccc4ccccc4c3)C2=O)c1 (stereo unspecified) | / | -3.8 | -0.8 | / | -1.1 | -1.3 | / | /
CN(c1ccccc1)S(=O)(=O)c1ccc(NC(=O)c2nc(S(C)(=O)=O)ncc2Cl)cc1 | -8.2 | -7.0 | 2.5 | -0.2 | -3.2 | 57.4* | 26.3* | 36.0*
SMILES | PREPL inhibitor | HTR2A ag | NTR1 ag | Hep lipid drop | MC4R barr agon | MC4R antagonist | U2OS cAMP counter | MC4R cAMP antag
COc1ccc(C(NC(=O)c2c(F)c(F)c(F)c(F)c2F)c2ccccc2)cc1 (stereo unspecified) | -0.6 | 5.4 | 2.0 | 2.0 | 0.3 | 72.2* | 56.9* | 87.9*
CC(=O)Nc1ccc(NC(=O)c2nc(S(=O)(=O)Cc3cccc(C)c3)ncc2Cl)cc1 | 1.0 | -1.6 | 1.2 | 14.0 | -5.9 | 42.9* | 14.2* | 27.8
O=C(OCCO)c1c(-c2ccccc2)oc2c1C(OCCO)CCC2 (stereo unspecified) | / | -0.9 | / | / | / | / | / | /
O=C(CCl)N(Cc1cc(=O)[nH]c2ccccc12)c1ccccc1 | -0.7 | 0.6 | 3.2 | -14.0 | -3.6 | 11.3 | / | /
N/C(=N\OC(=O)c1ccc(Cl)c([N+](=O)[O-])c1)c1ccccn1 | 12.1 | 0.3 | 2.2 | -11.9 | -0.8 | 47.8* | 28.3* | 39.9*
COc1ccc(-c2cc(C3CCN(Cc4ccc([N+](=O)[O-])cc4)CC3)[nH]n2)cc1 | 18.8 | -3.7 | 3.8 | -0.9 | -0.2 | -3.0 | / | /
COc1ccc(NC(=O)CNc2ccc(OC)c(S(=O)(=O)N3CCOCC3)c2)cc1 | / | 1.1 | / | / | 2.4 | 3.8 | / | /
C=CC(=O)N1C/C(=C/c2ccc(F)cc2)C(=O)/C(=C\c2ccc(F)cc2)C1 | / | -6.0 | / | / | -4.6 | 40.1* | 28.1* | 22.4
CCOC(=O)C(C)(C)N(Cc1cccc(C)c1)S(=O)(=O)c1ccc(Cl)c([N+](=O)[O-])c1 | 3.7 | 0.6 | 17.2 | 4.3 | 0.8 | 53.5* | 26.2* | 63.3*
CC(/C=C/c1ccco1)=N/NC(=O)CNc1ccccc1C | 4.3 | 4.6 | -0.9 | 11.3 | 1.2 | -3.8 | / | /
